Data on 40 compounds can be found in ChEMBL document CHEMBL4177580, “New 5-HT1A, 5HT2A and 5HT2C receptor ligands containing a picolinic nucleus: Synthesis, in vitro and in vivo pharmacological evaluation” (Bioorg Med Chem, 2017).

For experiment [1], the target named is T1, 5-hydroxytryptamine receptor 1A (Rattus norvegicus, UniProt P19327).
T1 sequence (P19327 whole entry): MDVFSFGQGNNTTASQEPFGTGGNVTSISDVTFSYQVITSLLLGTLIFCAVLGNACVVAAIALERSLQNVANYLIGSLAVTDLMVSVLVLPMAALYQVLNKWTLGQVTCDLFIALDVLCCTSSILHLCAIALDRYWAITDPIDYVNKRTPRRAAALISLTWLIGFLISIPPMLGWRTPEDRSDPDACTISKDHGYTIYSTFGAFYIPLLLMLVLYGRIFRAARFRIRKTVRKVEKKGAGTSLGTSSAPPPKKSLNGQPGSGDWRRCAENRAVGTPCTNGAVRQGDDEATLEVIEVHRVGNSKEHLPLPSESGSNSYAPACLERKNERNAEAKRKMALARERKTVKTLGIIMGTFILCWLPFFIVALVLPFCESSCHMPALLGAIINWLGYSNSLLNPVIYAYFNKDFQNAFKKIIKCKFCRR
As to the kind of experiment: Displacement of [3H]-8-OH-DPAT from serotonin 5-HT1A receptor in Sprague-Dawley rat brain cortex homogenates incubated for 30 mins by liquid scintillation spectrometry. A general note: Loss of bound radioactivity is the signal in a displacement assay; it reports binding, not function.

The target of experiment [2] is T2, 5-hydroxytryptamine receptor 2A (Rattus norvegicus, UniProt P14842). The experiment in a line: Displacement of [3H]ketanserin from serotonin 5-HT2A receptor in Sprague-Dawley rat brain cortex homogenates incubated for 15 mins by liquid scintillation spectrometry.
T2 sequence (P14842 whole entry): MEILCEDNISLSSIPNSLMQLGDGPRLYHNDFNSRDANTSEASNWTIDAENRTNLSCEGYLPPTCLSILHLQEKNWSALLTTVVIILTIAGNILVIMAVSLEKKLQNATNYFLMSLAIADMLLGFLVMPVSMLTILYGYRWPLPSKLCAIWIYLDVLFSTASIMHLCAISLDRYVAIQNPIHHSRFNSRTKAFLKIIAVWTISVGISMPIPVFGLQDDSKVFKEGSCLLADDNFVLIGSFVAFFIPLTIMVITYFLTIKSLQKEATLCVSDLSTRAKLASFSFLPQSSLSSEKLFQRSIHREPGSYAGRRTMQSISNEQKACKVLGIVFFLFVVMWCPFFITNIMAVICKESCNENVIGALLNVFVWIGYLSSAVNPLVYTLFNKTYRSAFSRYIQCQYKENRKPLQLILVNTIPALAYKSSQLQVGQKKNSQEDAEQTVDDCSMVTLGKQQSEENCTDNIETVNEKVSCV
Experiment [3] has as its target T3, 5-hydroxytryptamine receptor 2C (Rattus norvegicus, UniProt P08909).
T3 sequence (P08909 whole entry): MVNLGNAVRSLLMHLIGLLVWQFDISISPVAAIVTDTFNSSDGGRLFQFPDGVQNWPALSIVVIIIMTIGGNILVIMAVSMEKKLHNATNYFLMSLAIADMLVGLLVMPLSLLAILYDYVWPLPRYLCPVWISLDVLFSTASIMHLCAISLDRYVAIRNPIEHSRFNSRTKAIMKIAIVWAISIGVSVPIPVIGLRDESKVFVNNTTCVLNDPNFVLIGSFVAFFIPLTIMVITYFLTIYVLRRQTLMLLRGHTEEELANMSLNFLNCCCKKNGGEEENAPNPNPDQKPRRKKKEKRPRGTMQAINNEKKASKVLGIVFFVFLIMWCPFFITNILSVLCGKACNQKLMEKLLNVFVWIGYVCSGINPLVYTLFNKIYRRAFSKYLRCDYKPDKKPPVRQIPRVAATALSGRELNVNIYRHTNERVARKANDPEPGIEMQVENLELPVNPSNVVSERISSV
The experiment in a line: Displacement of [3H]mesulergine from serotonin 5-HT2C receptor in Sprague-Dawley rat brain cortex homogenates incubated for 15 mins by liquid scintillation spectrometry.

Experiment [4] has as its target T2, 5-hydroxytryptamine receptor 2A. The experiment in a line: Antagonist activity at 5-HT2A receptor in Sprague-Dawley rat ielum assessed as reduction in 5-HT-evoked contraction. Format: functional. The method, boiled down:
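Ileum segments from CO2-asphyxiated rats, longitudinal contractions recorded isotonically (0.5 g load) in 20 mL Krebs at 37°C gassed with 95% O2/5% CO2; 60 min equilibration, then three additions of 5-HT (10^-5 M) for stable control contractions. Compounds dissolved in DMSO (<0.01%), 10 min contact per concentration. IC50 (50% inhibition of 5-HT contraction) and Emax derived by curve fitting; mean (SEM).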

For experiment [5], the target named is 5-hydroxytryptamine receptor 2A (Rattus norvegicus) (UniProt P14842). The experiment in a line: Antagonist activity at 5-HT2A receptor in Sprague-Dawley rat ielum assessed as reduction in 5-HT-evoked contraction relative to control. In kind it is functional.
Sequence of 5-hydroxytryptamine receptor 2A (Rattus norvegicus) (P14842 whole entry): as the sequence (P14842 whole entry) above
Experiment [6] shares this target. The experiment in a line: Agonist activity at 5-HT2A receptor in Sprague-Dawley rat ileum assessed as induction of contraction. In kind it is functional.
Experiment [7] has the same target. To be noted: Sprague-Dawley, 0.3 uM.
Experiment [8] shares this target. As to the kind of experiment: Antagonist activity at 5-HT2A receptor in Sprague-Dawley rat ielum assessed as reduction in 5-HT-evoked contraction at 10 uM.

Active and inactive are the calls of the source. The rule behind the calls is not given here.

As usually defined, the Ki is a measure of affinity in units of concentration, obtained from inhibition or displacement. A higher Ki goes with lower affinity. One may read the EC50 as the midpoint of the concentration-response curve. In general, Emax refers to the size of the effect at its maximum, as opposed to the concentration needed. `O=C(NCCCN1CCN(c2ccc(Cl)c(Cl)c2)CC1)c1ccccn1`: the results for the Ki in experiment [1], in experiment [2] and in experiment [3] were 181 nM, 90.4 nM and 9.57 nM, respectively. Besides, the EC50 in experiment [4] (read-out: EC50) is 770 nM. Besides, the Emax in experiment [5] was found to be 26.7%. The outcome in experiment [6] was inactive.
For `O=C(NCCCN1CCN(c2cccc3ccccc23)CC1)c1ccccn1`, the values for the Ki in experiment [1], in experiment [2] and in experiment [3] were 44.1 nM, 213 nM and above 10000 nM, respectively.
On the same counts, the results for `O=C(NCCCN1CCN(c2ccccc2)CC1)c1ccccn1` are 104 nM, 277 nM and 111 nM.
The corresponding values for `O=C(NCCN1CCN(Cc2ccc3c(c2)OCO3)CC1)c1ccccn1` are above 10000 nM, above 10000 nM and 61.2 nM.
Turning to `O=C(NCCCN1CCN(c2ccccc2Cl)CC1)c1ccccn1`, the results for the Ki in experiment [1], in experiment [2] and in experiment [3] were 71.6 nM, 763 nM and 1050 nM, respectively.
As for `NC1=N[C@H](O)[C@H]2[C@H]3O[C@]4(O)O[C@@H]([C@H](O)[C@@]2(N1)[C@@H]4O)[C@]3(O)CO`, the inhibition entry in experiment [7] is “inactive”.
Turning to `O=C(NCCCN1CCN(Cc2ccc3c(c2)OCO3)CC1)c1ccccn1`, the inhibition constant (Ki) in experiment [1] and in experiment [3] was above 10000 nM in each case. Further, the EC50 in experiment [4] (read-out: EC50) is 6480 nM. Moreover, the Emax in experiment [5] turned out to be 75.5%. The result in experiment [6] was inactive.
`O=C(NCCN1CCN(c2ccccc2F)CC1)c1ccccn1`: the Ki is 158 nM in experiment [1], above 10000 nM in experiment [2] and above 10000 nM in experiment [3].
Regarding `O=C(NCCCN1CCN(c2cccc(Cl)c2)CC1)c1ccccn1`, the Ki in experiment [1] came out at 59.5 nM; in experiment [2] it was 80.7 nM; in experiment [3], 101 nM.
As for `O=C(NCCCN1CCN(C(=O)c2ccco2)CC1)c1ccccn1`, the Ki in experiment [1] and in experiment [3] was above 10000 nM throughout. Besides, the half-maximal effective concentration (EC50) in experiment [4] (read-out: EC50) turned out to be 777 nM. For the same compound, in experiment [5], the Emax stood at 53.1%. For the same compound, the result in experiment [6] was inactive.
Consider `O=C(NCCN1CCN(c2cccc(Cl)c2)CC1)c1ccccn1`, for which the Ki in experiment [1] was 267 nM; in experiment [2], 309 nM; in experiment [3], 90.9 nM.
On the same counts, the results for `COc1ccccc1N1CCN(CCCNC(=O)c2ccccn2)CC1` are 40.1 nM, above 10000 nM and 128 nM.
Regarding `COc1ccccc1N1CCN(CCNC(=O)c2ccccn2)CC1`, the Ki is 599 nM in experiment [1], 0.0224 nM in experiment [2] and above 10000 nM in experiment [3]. In experiment [4] (read-out: EC50), the half-maximal effective concentration (EC50) stood at 4250 nM. Also, the maximal effect (Emax) in experiment [5] came out at 33.7%. Moreover, the result in experiment [6] was inactive.
As to `O=C(NCCN1CCN(C(c2ccc(F)cc2)c2ccc(F)cc2)CC1)c1ccccn1`, the inhibition constant Ki in experiment [1] is above 10000 nM.
`O=C(NCCCN1CCN(c2cccc(C(F)(F)F)c2)CC1)c1ccccn1`: the Ki was 17.9 nM in experiment [1], above 10000 nM in experiment [2] and above 10000 nM in experiment [3].
Consider `O=C(NCCN1CCN(C(=O)c2ccco2)CC1)c1ccccn1`, for which the inhibitory constant (Ki) in experiment [1], in experiment [2] and in experiment [3] was above 10000 nM throughout.
Regarding `CCOc1ccccc1N1CCN(CCCNC(=O)c2ccccn2)CC1`, the Ki in experiment [1] was found to be 85.6 nM; in experiment [2], 119 nM; in experiment [3], 80 nM.
With `COc1ccc(N2CCN(CCCNC(=O)c3ccccn3)CC2)cc1`, the Ki in experiment [1], in experiment [2] and in experiment [3] was above 10000 nM each time.
Regarding `O=C(NCCCN1CCN(c2ccccn2)CC1)c1ccccn1`, the figures for the Ki in experiment [1], in experiment [2] and in experiment [3] were 495 nM, above 10000 nM and 140 nM, respectively.
The corresponding values for `Cc1cccc(N2CCN(CCCNC(=O)c3ccccn3)CC2)c1C` are 88.7 nM, above 10000 nM and 105 nM.
For the compound `Cc1ccc(N(CC2=NCCN2)c2cccc(O)c2)cc1`, the inhibition entry in experiment [8] was “inactive”.
On to `O=C(NCCCN1CCN(C(c2ccccc2)c2ccc(Cl)cc2)CC1)c1ccccn1` (configuration not stated), for which the figures for the Ki in experiment [1], in experiment [2] and in experiment [3] were 443 nM, 725 nM and above 10000 nM, respectively.
On the same counts, the results for `O=C(NCCN1CCN(C(c2ccccc2)c2ccc(Cl)cc2)CC1)c1ccccn1` (configuration not stated) are 540 nM, 504 nM and 49.8 nM.
For `O=C(NCCN1CCN(c2ccccc2)CC1)c1ccccn1`, the figures for the Ki in experiment [1], in experiment [2] and in experiment [3] were 161 nM, 53.2 nM and above 10000 nM, respectively. The EC50 entry in experiment [4] is “Not Active”.
Regarding `O=C(NCCN1CCN(c2ccccc2Cl)CC1)c1ccccn1`, the Ki is 412 nM in experiment [1], above 10000 nM in experiment [2] and 268 nM in experiment [3].
As to `O=C(NCCN1CCN(c2cccc3ccccc23)CC1)c1ccccn1`, the inhibition constant (Ki) worked out at 20.8 nM in experiment [1], 91.1 nM in experiment [2] and 116 nM in experiment [3].
Take `COc1ccc(N2CCN(CCNC(=O)c3ccccn3)CC2)cc1`: the Ki in experiment [1] is 138 nM; in experiment [2], 9.33 nM; in experiment [3], above 10000 nM. Moreover, the EC50 result in experiment [4] is on record as “Not Active”.
`O=C(NCCN1CCN(c2ccc(F)cc2)CC1)c1ccccn1`: the Ki is 82 nM in experiment [1], 241 nM in experiment [2] and 79.4 nM in experiment [3].
Turning to `CN1[C@@H]2CC[C@H]1C[C@@H](OC(=O)C(CO)c1ccccc1)C2` (some centres not stated), the inhibition result in experiment [8] is “inactive”.
For `N#Cc1ccccc1N1CCN(CCCNC(=O)c2ccccn2)CC1`, the Ki in experiment [1] was 108 nM; in experiment [2] it was above 10000 nM; in experiment [3] it was 128 nM.
The corresponding values for `CCOc1ccccc1N1CCN(CCNC(=O)c2ccccn2)CC1` are 55.4 nM, above 10000 nM and above 10000 nM.
For `O=C(NCCCN1CCN(c2ccccc2F)CC1)c1ccccn1`, the Ki in experiment [1] was 230 nM; in experiment [2], 327 nM; in experiment [3], above 10000 nM.
The corresponding values for `O=C(NCCN1CCN(c2ccccn2)CC1)c1ccccn1` are 32.7 nM, above 10000 nM and above 10000 nM.
On the same counts, the results for `O=C(NCCCN1CCN(c2ccc(F)cc2)CC1)c1ccccn1` are above 10000 nM, 161 nM and 11.7 nM.
On the same counts, the results for `N#Cc1ccccc1N1CCN(CCNC(=O)c2ccccn2)CC1` are 74.8 nM, 616 nM and above 10000 nM.
Turning to `Cc1cccc(N2CCN(CCNC(=O)c3ccccn3)CC2)c1C`, the Ki in experiment [1] was 215 nM; in experiment [2] it was above 10000 nM; in experiment [3], above 10000 nM.
On to `O=C(NCCCN1CCN(c2ccc(Cl)cc2)CC1)c1ccccn1`, for which the Ki in experiment [1] was 68 nM; in experiment [2], 371 nM; in experiment [3] it was 39.7 nM.
As to `O=C(NCCN1CCN(c2cccc(C(F)(F)F)c2)CC1)c1ccccn1`, the EC50 in experiment [4] (read-out: EC50) was 161 nM. In addition, the Emax in experiment [5] was determined as 48.4%. The outcome in experiment [6] was inactive.
On the same counts, the results for `O=C(NCCCN1CCN(C(c2ccc(F)cc2)c2ccc(F)cc2)CC1)c1ccccn1` are 2040 nM, 68.4% and “inactive”.
For the compound `O=C(NCCCN1CCN(c2ncccn2)CC1)c1ccccn1`, the values for the Ki in experiment [1], in experiment [2] and in experiment [3] were 500 nM, 16.8 nM and above 10000 nM, respectively. The EC50 in experiment [4] (read-out: EC50) is 828 nM. For the same compound, in experiment [5], the Emax was 32.1%. The outcome in experiment [6] was inactive.
